A word on the EC50: it is the concentration that produces a half-maximal response.

In data set [1] the test system is T1, Chloroquine resistance transporter (Plasmodium falciparum), Q9N623 [K76T].
T1 sequence (whole entry): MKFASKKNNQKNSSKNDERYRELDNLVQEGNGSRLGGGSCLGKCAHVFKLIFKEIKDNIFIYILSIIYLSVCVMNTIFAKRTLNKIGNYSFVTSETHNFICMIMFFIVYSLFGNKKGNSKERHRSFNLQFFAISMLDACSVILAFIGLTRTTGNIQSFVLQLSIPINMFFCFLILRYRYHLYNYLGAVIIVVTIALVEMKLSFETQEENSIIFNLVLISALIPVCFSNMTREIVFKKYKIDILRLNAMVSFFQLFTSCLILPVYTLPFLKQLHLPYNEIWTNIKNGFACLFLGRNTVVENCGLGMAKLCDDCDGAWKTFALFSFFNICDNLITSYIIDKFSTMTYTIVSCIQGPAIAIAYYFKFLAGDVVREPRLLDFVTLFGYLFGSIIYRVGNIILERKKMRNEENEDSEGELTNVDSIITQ
The experiment in a line: Inhibition of CRT K76T mutant in chloroquine/artemisinin-resistant Plasmodium falciparum NHP4773 assessed as reversal of chloroquine resistance by measuring reduction in chloroquine IC50 at 500 nM relative to chloroquine alone.

The subject of data set [2] is Plasmodium falciparum 7G8. The experiment in a line: Inhibition of CRT SVMNT haplotype mutant in intermediate chloroquine-resistant Plasmodium falciparum 7G8 isolate MRA-154 t assessed as reversal of chloroquine resistance by measuring reduction in chloroquine IC50 at 500 nM relative to chloroquine alone.
Data set [3] deals with T1, Chloroquine resistance transporter (Plasmodium falciparum), Q9N623 [K76T]. In words: Inhibition of CRT K76T mutant in chloroquine-resistant Plasmodium falciparum NHP4559 assessed as reversal of chloroquine resistance by measuring reduction in chloroquine IC50 at 500 nM relative to chloroquine alone.
Data set [4] relates to Plasmodium falciparum. In words: Intrinsic antimalarial activity against chloroquine-sensitive Plasmodium falciparum HB3 isolate MRA-155 assessed as reduction in parasite viability at 500 nM. The class given is functional, organism-based.
Data set [5] relates to T1, Chloroquine resistance transporter (Plasmodium falciparum), Q9N623 [K76T]. In words: Inhibition of CRT K76T mutant in chloroquine-resistant Plasmodium falciparum Dd2 isolate MRA-156 assessed as reversal of chloroquine resistance by measuring reduction in chloroquine IC50 at 500 nM relative to chloroquine alone.
The test system is the same in data set [6]. In words: Inhibition of CRT K76T mutant in chloroquine/artemisinin-resistant Plasmodium falciparum ARS272 assessed as reversal of chloroquine resistance by measuring reduction in chloroquine IC50 at 500 nM relative to chloroquine alone.
Data set [7] concerns Plasmodium falciparum K1. In words: Inhibition of CRT CVIET haplotype mutant in Plasmodium falciparum K1 isolate MRA-159 infected in erythrocytes assessed as chloroquine-coumarin probe accumulation at 10 uM after 10 hrs by Hoechst 33342 staining based flow cytometry (reference value: 35.57 +/- 3.84%). The class given is cell-based. Details: scale not given: the % may be the effect or the level left. In a few lines:
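Infected erythrocyte cultures at 2.5% hematocrit and 7–12% parasitemia, synchronized to late-ring/early-trophozoite stage, were incubated with chloroquine-coumarin probe plus test agent for 10 h at 37 C. Cells were then washed, resuspended in PBS and read by flow cytometry (405 nm excitation, 450/50 filter). Hoechst-stained duplicate wells set parasitemia. Uptake = % infected erythrocytes fluorescent. Controls: PBS (negative), desipramine and parent compound (positive). ≥3 independent experiments; mean ± SEM.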
On the technique in general: A flow cytometer gives signals particle by particle.

The subject of data set [8] is Plasmodium falciparum. In words: Intrinsic antimalarial activity against chloroquine/artemisinin-resistant Plasmodium falciparum ARS233 harboring CRT K76T mutant assessed as reduction in parasite viability at 500 nM. The class given is functional, organism-based.
Data set [9] deals with Plasmodium falciparum. In words: Intrinsic antimalarial activity against chloroquine/artemisinin-resistant Plasmodium falciparum ARS272 harboring CRT K76T mutant assessed as reduction in parasite viability at 500 nM. The class given is functional, organism-based.
The subject of data set [10] is Plasmodium falciparum. The experiment in a line: Intrinsic antimalarial activity against chloroquine-sensitive Plasmodium falciparum 3D7 isolate MRA-102 assessed as reduction in parasite viability at 500 nM. The class given is functional, organism-based.
Data set [11] concerns Plasmodium falciparum. The experiment in a line: Intrinsic antimalarial activity against chloroquine-resistant Plasmodium falciparum NHP4559 harboring CRT K76T mutant assessed as reduction in parasite viability at 500 nM. The class given is functional, organism-based.
Data set [12] concerns Plasmodium falciparum. The experiment in a line: Intrinsic antimalarial activity against intermediate chloroquine-resistant Plasmodium falciparum 7G8 isolate MRA-154 harboring CRT SVMNT haplotype mutant assessed as reduction in parasite viability at 500 nM. The class given is functional, organism-based.
The subject of data set [13] is Plasmodium falciparum. In words: Intrinsic antimalarial activity against chloroquine/artemisinin-resistant Plasmodium falciparum NHP4773 harboring CRT K76T mutant assessed as reduction in parasite viability at 500 nM. The class given is functional, organism-based.
In data set [14] the test system is Plasmodium falciparum. The experiment in a line: Intrinsic antimalarial activity against chloroquine-resistant Plasmodium falciparum K1 isolate MRA-159 harboring CRT CVIET haplotype mutant assessed as reduction in parasite viability at 500 nM. The class given is functional, organism-based.
A short description of data set [15]: Resistance index, ratio of chloroquine IC50 for intermediate chloroquine-resistant Plasmodium falciparum 7G8 isolate MRA-154 CRT SVMNT haplotype mutant to chloroquine IC50 for chloroquine-sensitive Plasmodium falciparum 3D7 isolate MRA-102 at 500 nM. In outline:
(§1)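 Chloroquine IC50 was measured with the chemoreversal agent fixed at 500 nM in K1 or 7G8 and in sensitive 3D7 (means, n = 3). The resistance ratio is the chloroquine IC50 in K1 or 7G8 divided by the chloroquine IC50 in 3D7.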

Data set [16] has as its system Plasmodium falciparum. The experiment in a line: Intrinsic antimalarial activity against chloroquine-resistant Plasmodium falciparum Dd2 isolate MRA-156 harboring CRT K76T mutant assessed as reduction in parasite viability at 500 nM. The class given is functional, organism-based.
Data set [17] has as its system Plasmodium falciparum. In words: Potentiation of chloroquine-induced antimalarial activity against chloroquine-sensitive Plasmodium falciparum 3D7 isolate MRA-102 assessed as reduction in chloroquine IC50 at 500 nM relative to chloroquine alone. The class given is functional.
Data set [18] relates to T1, Chloroquine resistance transporter (Plasmodium falciparum), Q9N623 [K76T]. The experiment in a line: Inhibition of CRT K76T mutant in chloroquine/artemisinin-resistant Plasmodium falciparum ARS233 assessed as reversal of chloroquine resistance by measuring reduction in chloroquine IC50 at 500 nM relative to chloroquine alone.
The nature of data set [19]: Resistance index, ratio of chloroquine IC50 for chloroquine-resistant Plasmodium falciparum K1 isolate MRA-159 CRT CVIET haplotype mutant to chloroquine IC50 for chloroquine-sensitive Plasmodium falciparum 3D7 isolate MRA-102 at 500 nM. In outline: as §1
In data set [20] the test system is Plasmodium falciparum. In words: Potentiation of chloroquine-induced antimalarial activity against chloroquine-sensitive Plasmodium falciparum HB3 isolate MRA-155 assessed as reduction in chloroquine IC50 at 500 nM relative to chloroquine alone. The class given is functional.
Data set [21] has as its system Plasmodium falciparum K1. In words: Inhibition of CRT CVIET haplotype mutant in chloroquine-resistant Plasmodium falciparum K1 isolate MRA-159 assessed as reversal of chloroquine resistance by measuring reduction in chloroquine IC50 at 500 nM relative to chloroquine alone.
Data set [22] in a line: Inhibition of CRT CVIET haplotype mutant in chloroquine-resistant Plasmodium falciparum K1 isolate MRA-159 assessed as reversal of chloroquine resistance by measuring reduction in chloroquine IC50 relative to chloroquine alone. In a few lines:
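Chloroquine IC50 was determined in the presence of a fixed 500 nM chemoreversal agent, against chloroquine alone. The RMI is the ratio of chloroquine IC50 with agent to chloroquine IC50 alone. Mean of n = 3; two-tailed t test versus chloroquine without agent.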

Data set [23] in a line: Aqueous kinetic solubility of compound in pH 7.4 solution incubated for 24 hrs. Particulars: aqueous solution pH 7.4, pH 7.4; read-out: Kinetic_solubility. The class given is physicochemical.

≈ marks a conversion by molar mass, not a printed value. Calls of active or inactive are those of the source. The calls are words filed in the database; no cut-off is given here.

For the compound `N[C@@H]1C2CCN(CC2)[C@@H]1C(c1ccccc1)c1ccccc1` (relative stereo), the Ratio IC50 stood at 1.04 in data set [1]; 0.93 in data set [2]; 0.98 in data set [3]; 0.94 in data set [5]; 0.99 in data set [6]; 5.2 in [15]. The “Ratio IC50” value was found to be 1.1 in the data set with Plasmodium falciparum [17]; 0.97 in data set [18]; 17.4 in data set [19]; 0.99 in the data set on Plasmodium falciparum [20]; 0.93 with Plasmodium falciparum K1 [21]. Moreover, the outcome in the data set on Plasmodium falciparum [4], with Plasmodium falciparum [8], in the data set with Plasmodium falciparum [9], in the data set on Plasmodium falciparum [10], in the data set with Plasmodium falciparum [11] and in the data set with Plasmodium falciparum [12] was inactive. Also, the outcome in the data set with Plasmodium falciparum [13], in the data set on Plasmodium falciparum [14] and with Plasmodium falciparum [16] was inactive. Moreover, in the data set on Plasmodium falciparum K1 [7], the Activity stood at 52.5%.
As for `N#CC(CCN1CCCCC1)(c1ccccc1)c1ccccc1`, the Ratio IC50 came to 0.74 in data set [1]; 1 in [2]; 0.66 in data set [3]; 0.76 in data set [5]; 0.7 in [6]; 5.1 in data set [15]. Besides, the “Ratio IC50” value with Plasmodium falciparum [17] came out at 1.2; in data set [18], 0.7; in data set [19], 12.2; with Plasmodium falciparum [20], 0.98; in the data set on Plasmodium falciparum K1 [21] it was 0.71. Moreover, the outcome with Plasmodium falciparum [4], in the data set with Plasmodium falciparum [8], in the data set with Plasmodium falciparum [9], in the data set on Plasmodium falciparum [10], in the data set on Plasmodium falciparum [11] and in the data set with Plasmodium falciparum [12] was inactive. Moreover, the outcome with Plasmodium falciparum [13], in the data set on Plasmodium falciparum [14] and in the data set with Plasmodium falciparum [16] was inactive. Moreover, the concentration giving a half-maximal response (EC50) in data set [22] was 295 nM. In addition, the Activity in the data set on Plasmodium falciparum K1 [7] amounted to 67%.
As for `NCC(CCN1CCC(O)CC1)(c1ccccc1)c1ccccc1`, the Ratio IC50 in data set [1] turned out to be 0.94; in data set [2], 0.98; in data set [3], 0.95; in [5], 0.91; in data set [6], 0.93; in data set [15], 5.3. Also, the “Ratio IC50” value was found to be 1.13 in the data set with Plasmodium falciparum [17]; 0.9 in [18]; 13.4 in data set [19]; 0.99 in the data set on Plasmodium falciparum [20]; 0.74 with Plasmodium falciparum K1 [21]. Further, the outcome in the data set on Plasmodium falciparum [4], in the data set with Plasmodium falciparum [8], in the data set with Plasmodium falciparum [9], in the data set on Plasmodium falciparum [10], in the data set on Plasmodium falciparum [11] and in the data set with Plasmodium falciparum [12] was inactive. The result with Plasmodium falciparum [13], in the data set with Plasmodium falciparum [14] and in the data set on Plasmodium falciparum [16] was inactive. Also, the Activity with Plasmodium falciparum K1 [7] worked out at 64.8%.
`Clc1ccc2c(c1)C(N1CCNCC1)Cc1ccccc1S2` (stereo not drawn): the Ratio IC50 is 0.73 in data set [1]; 0.88 in data set [2]; 0.73 in data set [3]; 0.83 in data set [5]; 0.76 in data set [6]; 4.8 in [15]. Also, the “Ratio IC50” value in the data set with Plasmodium falciparum [17] is 1.14; in data set [18], 0.71; in [19] it was 12.4; with Plasmodium falciparum [20], 0.93; with Plasmodium falciparum K1 [21] it was 0.69. Besides, the result in the data set with Plasmodium falciparum [4], with Plasmodium falciparum [8], in the data set on Plasmodium falciparum [9], in the data set on Plasmodium falciparum [10], with Plasmodium falciparum [11] and in the data set with Plasmodium falciparum [12] was inactive. In addition, the result with Plasmodium falciparum [13], in the data set on Plasmodium falciparum [14] and with Plasmodium falciparum [16] was inactive. In [23], the solubility kinetic at 24 h is 38.1 µg/mL (≈ 115 µM). In the data set with Plasmodium falciparum K1 [7], the Activity came to 79.6%.
`NCC(c1ccccc1)c1ccccc1`: the Ratio IC50 in data set [1] was 0.54; in [2] it was 0.69; in data set [3], 0.52; in data set [5], 0.59; in data set [6], 0.37; in [15], 3.8. In addition, the “Ratio IC50” value worked out at 1.11 in the data set on Plasmodium falciparum [17]; 0.53 in [18]; 8.4 in [19]; 1.1 with Plasmodium falciparum [20]; 0.45 with Plasmodium falciparum K1 [21]. Also, the result with Plasmodium falciparum [4], with Plasmodium falciparum [8], in the data set with Plasmodium falciparum [9], in the data set on Plasmodium falciparum [10], in the data set with Plasmodium falciparum [11] and in the data set on Plasmodium falciparum [12] was inactive. Moreover, the outcome in the data set on Plasmodium falciparum [13], with Plasmodium falciparum [14] and in the data set on Plasmodium falciparum [16] was inactive. In addition, the EC50 in [22] came out at 200 nM. In addition, the Activity with Plasmodium falciparum K1 [7] came out at 56.4%.
As to `Ic1ccccc1CN[C@@H]1C2CCN(CC2)[C@@H]1Cc1ccccc1` (relative stereo), the result in the data set with Plasmodium falciparum [4], with Plasmodium falciparum [8], in the data set with Plasmodium falciparum [9], in the data set on Plasmodium falciparum [10], in the data set on Plasmodium falciparum [11] and in the data set with Plasmodium falciparum [12] was inactive. In addition, the result in the data set on Plasmodium falciparum [13], in the data set on Plasmodium falciparum [14] and in the data set with Plasmodium falciparum [16] was inactive. Also, the Activity in the data set with Plasmodium falciparum K1 [7] stood at 25.8%.
Take `N#CC(CCBr)(c1ccccc1)c1ccccc1`: the result in the data set with Plasmodium falciparum [4], in the data set on Plasmodium falciparum [8], in the data set with Plasmodium falciparum [9], with Plasmodium falciparum [10], in the data set with Plasmodium falciparum [11] and in the data set with Plasmodium falciparum [12] was inactive. Also, the outcome with Plasmodium falciparum [13], with Plasmodium falciparum [14] and in the data set on Plasmodium falciparum [16] was inactive. Also, the Activity with Plasmodium falciparum K1 [7] was found to be 29.6%.
